Reference: ChEMBL document CHEMBL3421533, “The Discovery of Orally Bioavailable Tyrosine Threonine Kinase (TTK) Inhibitors: 3-(4-(heterocyclyl)phenyl)-1H-indazole-5-carboxamides as Anticancer Agents” (J Med Chem, 2015)

Columns and labels:
HCT-116 = experiment: Induction of chromosome segregation defect in human HCT116 cells assessed as anaphase and telophase cells with lagging chromosomes at 100 nM incubated for 6 hrs post double thymidine block by DAPI staining-based immunofluorescence microscopic analysis (reference value: 19 +/- 2%); format: functional
[1] = Cytotoxicity against HMEC after 5 days by sulforhodamine B assay; format: cell-based; conditions: human, HMEC cells
Method in brief: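 Cells were seeded at 800–6000 per well according to growth rate, 24 h before compound overlay. After culture they were fixed in situ and stained with sulforhodamine B. GI50 was calculated by curve fitting.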

SW-620 = experiment: Cytotoxicity against human SW620 cells after 5 days by sulforhodamine B assay; format: functional; conditions: SW-620, 120 h
Method in brief: (§1)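 Cancer lines were seeded at 800–6000 cells per well according to growth rate, 24 h before compound overlay. After culture, cells were fixed in situ and stained with sulforhodamine B. GI50 values were derived by curve fitting.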

[2] = molecular target: Mast/stem cell growth factor receptor Kit (Homo sapiens, UniProt P10721, V560G); experiment: Inhibition of human cKit V560G mutant by millipore radiometric assay
Sequence of Mast/stem cell growth factor receptor Kit (P10721 26-976 V560G limits assumed): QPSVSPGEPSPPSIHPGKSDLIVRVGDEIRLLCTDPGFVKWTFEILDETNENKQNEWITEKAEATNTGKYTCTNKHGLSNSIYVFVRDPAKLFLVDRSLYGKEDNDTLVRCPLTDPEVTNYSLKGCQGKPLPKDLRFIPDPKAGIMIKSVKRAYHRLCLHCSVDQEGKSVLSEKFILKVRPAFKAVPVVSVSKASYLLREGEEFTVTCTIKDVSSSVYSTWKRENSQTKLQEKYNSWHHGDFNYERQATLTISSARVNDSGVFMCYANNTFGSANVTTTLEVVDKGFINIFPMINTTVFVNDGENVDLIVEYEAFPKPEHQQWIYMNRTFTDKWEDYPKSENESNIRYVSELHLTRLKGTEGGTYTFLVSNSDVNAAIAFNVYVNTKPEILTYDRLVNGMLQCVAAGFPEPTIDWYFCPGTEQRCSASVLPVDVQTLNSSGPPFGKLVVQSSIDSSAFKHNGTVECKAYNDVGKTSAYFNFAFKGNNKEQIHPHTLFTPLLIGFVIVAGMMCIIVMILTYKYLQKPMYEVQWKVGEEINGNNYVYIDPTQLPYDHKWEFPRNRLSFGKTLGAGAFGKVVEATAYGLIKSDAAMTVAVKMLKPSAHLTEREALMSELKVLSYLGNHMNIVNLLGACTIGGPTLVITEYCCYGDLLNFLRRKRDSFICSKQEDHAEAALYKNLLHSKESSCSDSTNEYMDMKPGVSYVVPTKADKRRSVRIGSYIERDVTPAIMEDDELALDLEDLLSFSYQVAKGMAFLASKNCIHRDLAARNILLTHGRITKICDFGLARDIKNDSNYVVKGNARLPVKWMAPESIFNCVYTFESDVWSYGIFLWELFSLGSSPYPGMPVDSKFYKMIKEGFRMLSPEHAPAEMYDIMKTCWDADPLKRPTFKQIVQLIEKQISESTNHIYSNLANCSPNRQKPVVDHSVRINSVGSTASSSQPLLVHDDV
Method in brief: (§2)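 Radiometric profiling against a 278-kinase panel was done with ATP at Km. Half-maximal inhibitory concentrations were then determined for the kinases most inhibited.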

[3] = Cytotoxicity against human OVCAR3 cells after 5 days by sulforhodamine B assay; format: functional, OVCAR-3
[4] = molecular target: Proto-oncogene tyrosine-protein kinase receptor Ret (Homo sapiens, UniProt P07949, V804L); experiment: Inhibition of human Ret V804L mutant by millipore radiometric assay; method in brief: as §2
Sequence of Proto-oncogene tyrosine-protein kinase receptor Ret (P07949 29-1114 V804L limits assumed): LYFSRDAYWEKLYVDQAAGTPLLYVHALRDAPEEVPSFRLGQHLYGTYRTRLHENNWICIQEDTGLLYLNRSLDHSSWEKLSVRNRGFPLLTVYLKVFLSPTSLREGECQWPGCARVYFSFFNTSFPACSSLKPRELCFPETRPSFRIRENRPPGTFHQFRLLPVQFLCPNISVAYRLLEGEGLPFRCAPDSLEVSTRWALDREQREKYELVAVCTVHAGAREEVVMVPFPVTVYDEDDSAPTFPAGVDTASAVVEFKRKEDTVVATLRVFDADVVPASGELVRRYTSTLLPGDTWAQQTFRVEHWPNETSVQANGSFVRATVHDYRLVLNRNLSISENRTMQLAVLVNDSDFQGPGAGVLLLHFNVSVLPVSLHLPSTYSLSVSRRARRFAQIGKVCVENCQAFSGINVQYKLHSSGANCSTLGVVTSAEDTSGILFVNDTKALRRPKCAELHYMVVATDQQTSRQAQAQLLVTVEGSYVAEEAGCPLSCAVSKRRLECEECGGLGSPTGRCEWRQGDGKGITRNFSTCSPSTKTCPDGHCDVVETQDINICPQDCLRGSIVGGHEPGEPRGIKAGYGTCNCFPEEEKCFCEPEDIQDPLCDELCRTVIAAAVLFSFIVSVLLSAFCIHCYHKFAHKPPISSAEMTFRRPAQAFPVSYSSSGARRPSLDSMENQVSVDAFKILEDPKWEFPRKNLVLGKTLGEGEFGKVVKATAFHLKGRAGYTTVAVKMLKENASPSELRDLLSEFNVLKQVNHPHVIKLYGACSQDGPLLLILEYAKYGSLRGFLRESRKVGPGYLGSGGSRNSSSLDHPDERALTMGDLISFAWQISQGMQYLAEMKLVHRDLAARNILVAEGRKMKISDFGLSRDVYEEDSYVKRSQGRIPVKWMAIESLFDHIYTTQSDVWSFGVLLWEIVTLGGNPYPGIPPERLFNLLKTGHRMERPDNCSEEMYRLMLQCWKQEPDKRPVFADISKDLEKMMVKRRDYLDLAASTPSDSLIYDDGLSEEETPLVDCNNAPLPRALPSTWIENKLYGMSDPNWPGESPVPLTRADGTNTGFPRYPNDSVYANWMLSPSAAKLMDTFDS

Cytochrome P450 3A4 = Cytochrome P450 3A4 (Homo sapiens, UniProt P08684); experiment: Inhibition of human CYP3A4 using BFC as substrate preincubated for 10 mins followed by enzyme/substrate addition measured after 30 mins by fluorescence assay; format: ADME
Sequence of Cytochrome P450 3A4 (P08684 whole entry): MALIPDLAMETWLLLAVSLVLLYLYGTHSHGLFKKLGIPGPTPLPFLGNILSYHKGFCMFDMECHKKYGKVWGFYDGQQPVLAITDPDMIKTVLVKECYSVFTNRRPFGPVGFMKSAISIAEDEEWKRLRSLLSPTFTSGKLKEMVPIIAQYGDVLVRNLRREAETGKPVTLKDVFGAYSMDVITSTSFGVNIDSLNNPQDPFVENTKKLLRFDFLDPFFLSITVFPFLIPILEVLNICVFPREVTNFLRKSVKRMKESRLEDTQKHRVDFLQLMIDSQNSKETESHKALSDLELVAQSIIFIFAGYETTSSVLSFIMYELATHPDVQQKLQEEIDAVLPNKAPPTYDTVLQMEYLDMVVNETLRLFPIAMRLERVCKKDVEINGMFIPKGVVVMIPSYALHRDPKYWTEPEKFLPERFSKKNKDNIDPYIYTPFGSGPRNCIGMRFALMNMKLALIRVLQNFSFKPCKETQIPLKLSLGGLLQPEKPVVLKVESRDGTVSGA

[5] = molecular target: Serine/threonine-protein kinase PLK4 (Homo sapiens, UniProt O00444); experiment: Inhibition of PLK4 (unknown origin) by indirect ELISA detection system
Sequence of Serine/threonine-protein kinase PLK4 (O00444 whole entry): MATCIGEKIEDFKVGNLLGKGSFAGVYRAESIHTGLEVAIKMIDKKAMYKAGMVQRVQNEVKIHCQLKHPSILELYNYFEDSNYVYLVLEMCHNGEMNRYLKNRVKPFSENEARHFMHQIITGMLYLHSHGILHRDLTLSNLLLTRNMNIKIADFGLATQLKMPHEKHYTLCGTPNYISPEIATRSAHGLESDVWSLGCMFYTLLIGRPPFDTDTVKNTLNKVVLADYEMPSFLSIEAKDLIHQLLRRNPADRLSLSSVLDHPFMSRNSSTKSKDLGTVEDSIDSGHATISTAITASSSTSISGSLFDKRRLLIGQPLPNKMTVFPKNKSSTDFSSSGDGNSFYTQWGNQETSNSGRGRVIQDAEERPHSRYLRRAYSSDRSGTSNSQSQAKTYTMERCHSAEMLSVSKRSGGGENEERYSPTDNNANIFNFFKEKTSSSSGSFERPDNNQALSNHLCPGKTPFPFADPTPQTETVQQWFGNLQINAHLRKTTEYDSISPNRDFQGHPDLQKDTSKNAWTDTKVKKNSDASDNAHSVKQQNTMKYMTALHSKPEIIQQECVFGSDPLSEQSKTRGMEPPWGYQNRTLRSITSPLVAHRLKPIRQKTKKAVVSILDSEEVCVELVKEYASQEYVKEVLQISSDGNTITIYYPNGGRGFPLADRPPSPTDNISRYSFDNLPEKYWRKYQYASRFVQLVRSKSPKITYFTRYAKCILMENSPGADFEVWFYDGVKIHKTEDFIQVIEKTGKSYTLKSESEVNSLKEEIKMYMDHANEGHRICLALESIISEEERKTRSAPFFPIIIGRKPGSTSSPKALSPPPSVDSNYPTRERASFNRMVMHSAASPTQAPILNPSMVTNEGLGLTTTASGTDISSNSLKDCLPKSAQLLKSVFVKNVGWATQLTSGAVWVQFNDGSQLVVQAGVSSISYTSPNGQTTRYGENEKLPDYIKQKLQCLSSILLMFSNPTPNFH

HT-29 = experiment: Cytotoxicity against human HT-29 cells after 5 days by sulforhodamine B assay; format: functional; conditions: HT-29, 120 h; method in brief: as §1
[6] = Cytotoxicity against human H23 cells after 5 days by sulforhodamine B assay; format: functional; conditions: NCI-H23, 120 h; method in brief: as §1
Aurora kinase A [7] = molecular target: T1, Aurora kinase A (Homo sapiens, UniProt O14965); experiment: Inhibition of AURKA (unknown origin) transfected in human HCT116 cells after 4 hrs by near infrared imager analysis; format: cell-based, HCT-116
T1 sequence (O14965 whole entry): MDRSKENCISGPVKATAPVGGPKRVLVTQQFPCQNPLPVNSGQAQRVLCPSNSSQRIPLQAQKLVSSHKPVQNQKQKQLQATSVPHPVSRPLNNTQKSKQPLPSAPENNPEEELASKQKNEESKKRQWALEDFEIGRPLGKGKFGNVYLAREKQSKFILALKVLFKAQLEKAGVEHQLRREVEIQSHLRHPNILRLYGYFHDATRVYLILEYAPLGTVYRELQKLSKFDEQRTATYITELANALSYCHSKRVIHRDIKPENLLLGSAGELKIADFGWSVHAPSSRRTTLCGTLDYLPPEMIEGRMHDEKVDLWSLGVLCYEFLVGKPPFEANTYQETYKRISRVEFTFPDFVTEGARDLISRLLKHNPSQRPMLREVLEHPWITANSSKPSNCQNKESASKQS
Method in brief: (§3)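 HCT116 cells transfected with wild-type TTK were arrested with nocodazole (200 ng/mL, 17 h). They were pretreated with MG132 (15 μM, 30 min), then exposed to compound or DMSO for 4 h. Blots were probed for phospho-TTK (Thr12/Ser15), phospho-Aurora A (Thr288)/B (Thr232), TTK and GAPDH. Bands were quantified by near-infrared imaging, and EC50 was fitted.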

[8] = molecular target: T2, Dual specificity protein kinase TTK (Homo sapiens, UniProt P33981); experiment: Inhibition of TTK (unknown origin) transfected in human HCT116 cells after 4 hrs by near infrared imager analysis; format: cell-based, HCT-116; method in brief: as §3
T2 sequence (P33981 whole entry): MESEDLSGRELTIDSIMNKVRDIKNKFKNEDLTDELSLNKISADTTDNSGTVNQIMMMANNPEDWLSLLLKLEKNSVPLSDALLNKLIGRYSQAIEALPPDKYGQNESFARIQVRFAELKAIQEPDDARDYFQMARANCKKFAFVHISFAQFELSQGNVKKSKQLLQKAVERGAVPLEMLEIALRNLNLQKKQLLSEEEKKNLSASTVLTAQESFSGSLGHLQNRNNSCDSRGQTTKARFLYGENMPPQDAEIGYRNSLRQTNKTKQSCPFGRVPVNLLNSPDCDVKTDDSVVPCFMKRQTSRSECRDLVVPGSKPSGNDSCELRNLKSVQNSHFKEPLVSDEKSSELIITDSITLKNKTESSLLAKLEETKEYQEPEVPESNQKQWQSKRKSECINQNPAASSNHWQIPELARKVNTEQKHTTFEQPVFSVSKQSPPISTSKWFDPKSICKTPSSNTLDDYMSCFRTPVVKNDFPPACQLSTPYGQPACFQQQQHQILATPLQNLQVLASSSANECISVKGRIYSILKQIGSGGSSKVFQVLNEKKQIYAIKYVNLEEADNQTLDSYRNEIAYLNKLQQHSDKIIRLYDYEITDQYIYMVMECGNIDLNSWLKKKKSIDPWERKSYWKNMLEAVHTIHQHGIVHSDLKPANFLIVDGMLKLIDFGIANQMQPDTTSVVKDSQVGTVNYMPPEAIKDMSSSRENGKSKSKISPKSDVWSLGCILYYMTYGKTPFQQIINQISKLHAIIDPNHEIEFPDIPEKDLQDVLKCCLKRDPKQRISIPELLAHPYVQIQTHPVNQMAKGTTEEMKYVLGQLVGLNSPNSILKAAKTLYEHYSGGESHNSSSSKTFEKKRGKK

[9] = Antitumor activity against human HCT116 cells xenografted in athymic CD1 nude mouse assessed as tumor growth inhibition at 35 mg/kg, po qd administered for 21 days measured 3 times per week during compound dosing relative to vehicle-treated control; format: functional; conditions: HCT-116, 504 h, read-out: TGI
Method in brief: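 HCT116 cells (5 million) were injected subcutaneously into the right flank of 6–8 week old female athymic CD-1 nude mice. At a mean tumor volume of 80–120 mm³, mice were randomized (n = 8). Tumors were measured three times weekly, volume x²y/2, and TGI was taken against vehicle.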

[10] = Half life in human liver microsomes at 1 uM by LC-MS analysis; format: ADME
Aurora kinase A [11] = molecular target: T1, Aurora kinase A; experiment: Inhibition of recombinant AURKA (unknown origin) preincubated for 15 mins prior to ATP addition by FRET-based homogenous assay
[12] = molecular target: Muscle, skeletal receptor tyrosine-protein kinase (Homo sapiens, UniProt O15146); experiment: Inhibition of human MuSK by millipore radiometric assay; method in brief: as §2
Sequence of Muscle, skeletal receptor tyrosine-protein kinase (O15146 whole entry): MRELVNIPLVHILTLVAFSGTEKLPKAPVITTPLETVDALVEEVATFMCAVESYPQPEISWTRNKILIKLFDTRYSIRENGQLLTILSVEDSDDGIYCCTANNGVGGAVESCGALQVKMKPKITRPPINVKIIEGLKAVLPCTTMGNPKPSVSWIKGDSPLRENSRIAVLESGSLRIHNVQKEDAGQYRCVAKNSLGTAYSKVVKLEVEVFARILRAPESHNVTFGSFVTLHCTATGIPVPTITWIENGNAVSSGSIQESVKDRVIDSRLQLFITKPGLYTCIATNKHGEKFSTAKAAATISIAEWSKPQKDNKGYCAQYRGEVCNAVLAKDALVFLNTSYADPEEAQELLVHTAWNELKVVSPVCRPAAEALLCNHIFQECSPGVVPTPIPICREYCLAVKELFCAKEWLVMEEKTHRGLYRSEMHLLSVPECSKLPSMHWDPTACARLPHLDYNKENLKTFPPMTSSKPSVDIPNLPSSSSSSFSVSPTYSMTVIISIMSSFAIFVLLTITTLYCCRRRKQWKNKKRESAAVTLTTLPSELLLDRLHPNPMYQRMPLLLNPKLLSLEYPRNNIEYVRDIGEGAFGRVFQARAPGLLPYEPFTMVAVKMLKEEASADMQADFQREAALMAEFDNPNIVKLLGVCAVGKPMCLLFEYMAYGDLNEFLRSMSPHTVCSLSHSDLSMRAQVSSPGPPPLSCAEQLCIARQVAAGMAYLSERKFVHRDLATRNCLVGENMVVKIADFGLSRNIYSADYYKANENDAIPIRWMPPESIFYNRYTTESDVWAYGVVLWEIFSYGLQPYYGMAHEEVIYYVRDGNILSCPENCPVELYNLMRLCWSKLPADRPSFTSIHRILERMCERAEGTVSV

**Q.** Which Activity (HCT-116) does the source give for `O=C(N[C@@H](c1ccccn1)C1CC1)c1ccc2[nH]nc(-c3ccc(N4[C@H]5CC[C@H]4CC(O)C5)cc3)c2c1` (stereo in doubt; 75) here?
**A.** The Activity was 61%.

**Q.** And the GI50 at 120 h [1]?
**A.** The GI50 at 120 h was > 30000 nM.

**Q.** What about the GI50 (SW-620) of the same molecule?
**A.** The GI50 was 30 nM.

**Q.** And the IC50 [2]?
**A.** The IC50 was 490 nM.

**Q.** What about the GI50 [3] of the same molecule?
**A.** The GI50 was 80 nM.

**Q.** And the IC50 [4]?
**A.** The IC50 was 250 nM.

**Q.** What about the IC50 (Cytochrome P450 3A4) of the same molecule?
**A.** Its IC50 is 1300 nM.

**Q.** And the IC50 [5]?
**A.** The IC50 was 130 nM.

**Q.** And the GI50 (HT-29)?
**A.** The GI50 was 18 nM.

**Q.** And the GI50 [6]?
**A.** Its GI50 is 36 nM.

**Q.** What about the EC50 (Aurora kinase A [7]) of the same molecule?
**A.** The EC50 was > 6000 nM.

**Q.** What about the EC50 [8] of the same molecule?
**A.** The EC50 was 14 nM.

**Q.** And the inhibition in vivo at 35 mg/kg [9]?
**A.** The inhibition in vivo at 35 mg/kg was 77%.

**Q.** What about the half-life at 1 µM [10] of the same molecule?
**A.** Its half-life at 1 µM is > 1 h.

**Q.** And the IC50 (Aurora kinase A [11])?
**A.** The IC50 was 1300 nM.

**Q.** And the IC50 [12]?
**A.** The IC50 was 690 nM.
